Five molecules from ChEMBL document CHEMBL1144720, “Diarylheptanoids and a monoterpenoid from the rhizomes of Zingiber officinale: antioxidant and cytoprotective properties” (J Nat Prod, 2008) can be followed below.

Data set [1] in a line: Antioxidant activity assessed as superoxide radical anion scavenging activity. Type of data set: functional. In outline: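 In vitro superoxide scavenging: superoxide generated by phenazine methosulfate–NADH system, detected as reduced nitroblue tetrazolium absorbance at 560 nm; dose–response used to derive IC50.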
Data set [2] deals with Liver. In words: Antioxidant activity in BALB/c mouse liver microsomes assessed as inhibition of free radical-induced lipid peroxidation after 60 mins. Type of data set: functional, Microsome. As to conditions: 1 h. The gist of the method:
(§1)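 Mouse liver microsomes subjected to free radical-induced lipid peroxidation; formation of lipid peroxides measured with compounds over a concentration range, IC50 derived; mean ± SEM, n = 4.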

Data set [3] concerns Hepatocyte. Description: Antioxidant activity against tert-butyl hydroperoxide-induced oxidative stress in Sprague-Dawley rat hepatocytes at 100 uM after 24 hrs by lactate dehydrogenase assay. It counts as functional, cell-based. The gist of the method:
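Primary rat hepatocyte cultures pretreated with compounds for 24 h, compounds removed, then exposed to tert-butyl hydroperoxide; cell damage read as lactate dehydrogenase leakage into culture medium; mean ± SEM, n = 4.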

Data set [4] deals with Liver. Description: Antioxidant activity in BALB/c mouse liver microsomes assessed as complete inhibition of free radical-induced lipid peroxidation at 40 uM after 60 mins. Type of data set: functional. As to conditions: Microsome. In outline: as §1
Another data set relates to KB. Description: Cytotoxicity against human KB cells after 3 to 5 days by MTT assay. It counts as functional, cell-based.
The test system of data set [5] is Hepatocyte. In words: Cytotoxicity against rat hepatocytes upto 100 uM after 48 hrs. Type of data set: cell-based. In outline: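 Primary cultured rat hepatocytes incubated with compounds up to 100 µM for 48 h to check cytotoxicity.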
Data set [6] has as its system Liver. Description: Antioxidant activity in BALB/c mouse liver microsomes assessed as complete inhibition of free radical-induced lipid peroxidation at 20 uM after 60 mins. It counts as functional. As to conditions: Microsome. The gist of the method:
as §1
On the technique in general: Liver microsomes are a subcellular fraction often used to study metabolism.

SMILES strings stand for the structures. Active and inactive are the calls of the source. The calls are words filed in the database; no cut-off is given here.

Usually IC50 stands for the concentration needed to halve the response being measured. As to `COc1cc([C@@H]2C[C@H](O)C[C@H](CCc3ccc(O)cc3)O2)cc(O)c1O`, the results for the IC50 (in data set [1]; with Liver [2]) were 48.1 µM and 27.9 µM, respectively. The result in the data set with Hepatocyte [3] and in the data set with Liver [4] was Active.
On to `COc1cc(CCC(=O)CC(O)CCc2cc(O)c(O)c(OC)c2)ccc1O` (stereo not given), for which the values for the Activity result with KB and in the data set on Hepatocyte [5] were “Not toxic” and “Non-toxic”, respectively.
On to `COc1cc([C@@H]2C[C@@H](O)C[C@H](CCc3ccc(O)c(O)c3)O2)cc(O)c1O`, for which the Activity entry in the data set with KB was “Not toxic”; with Hepatocyte [5], “Non-toxic”. In addition, the IC50 was found to be 39.9 µM in data set [1] and 21.9 µM in the data set on Liver [2]. Besides, the outcome in the data set on Hepatocyte [3] and in the data set with Liver [4] was Active.
With `COc1cc(CCC(O)CC(=O)CCc2cc(O)c(O)c(OC)c2)ccc1O` (stereo not given), the values for the Activity result in the data set with KB and with Hepatocyte [5] were “Not toxic” and “Non-toxic”, respectively.
Turning to `COc1cc(CCC(=O)CC(O)CCc2ccc(O)c(O)c2)ccc1O` (stereo not given), the Activity result with KB was “Not toxic”; with Hepatocyte [5] it was “Non-toxic”. Moreover, the IC50 in data set [1] was 36.4 µM; with Liver [2] it was 17.1 µM. In addition, the result with Hepatocyte [3] and with Liver [6] was Active.
